What all share (type): functional
For assay [1], the system named is Schistosoma mansoni. Kind of assay: Incorporation of 0.9 M *10e6 [3H]uridine in hycanthone(HC) resistant Schistosoma mansoni. The method in brief:
(§1)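 Adult HC-resistant S. mansoni were treated in vitro, and [3H]uridine incorporation by the worms was measured. Values are % of control. Concentrations are given in M × 10^6.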

Assay [2] relates to Schistosoma mansoni. In words: Incorporation of 0.9 M *10e6 [3H]uridine in hycanthone(HC) sensitive Schistosoma mansoni.
Assay [3] concerns Schistosoma mansoni. In words: Incorporation of 4.5 M*10e6 [3H]uridine in hycanthone(HC) sensitive Schistosoma mansoni.
Assay [4] concerns Schistosoma mansoni. In words: Incorporation of 4.5M*10e6 [3H]uridine in hycanthone(HC) resistant Schistosoma mansoni. In a few lines: as §1
In assay [5] the test system is Schistosoma mansoni. Kind of assay: Day 50% survival of worms in culture of HC resistant Schistosoma mansoni. In a few lines:
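Adult HC-resistant S. mansoni were exposed in vitro and kept in culture. The value is the day by which 50% of worms were dead. Cultures were ended at different times in different experiments. Concentrations are given in M × 10^6.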

For assay [6], the system named is Schistosoma mansoni. Kind of assay: Day 50% survival of worms in culture of HC sensitive Schistosoma mansoni.
In assay [7] the test system is Mus musculus. Kind of assay: In vivo antitumor activity against p-388 lymphocytic leukemia in mice at 50 mg/kg. In a few lines: (§2)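 Murine P388 lymphocytic leukemia model tested by the National Cancer Institute. Compound given once daily for 9 days; activity expressed as T/C.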
For assay [8], the system named is Mus musculus. In words: In vivo antitumor activity against p-388 lymphocytic leukemia in mice at 6.25 mg/kg (Duplicate value). In a few lines:
as §2

The subject of assay [9] is Mus musculus. Kind of assay: In vivo antitumor activity against p-388 lymphocytic leukemia in mice at 12.5 mg/kg (Duplicate value). In a few lines: as §2
Assay [10] has as its system Mus musculus. Kind of assay: In vivo antitumor activity against p-388 lymphocytic leukemia in mice at 25 mg/kg (Duplicate value). In a few lines: as §2
In assay [11] the test system is Schistosoma mansoni. Kind of assay: Incorporation of 1.3 M *10e6 [3H]uridine in hycanthone(HC) sensitive Schistosoma mansoni.
In assay [12] the test system is Schistosoma mansoni. Kind of assay: Incorporation of 1.3 [3H]uridine in hycanthone(HC) resistant Schistosoma mansoni. In a few lines:
as §1

Assay [13] deals with Schistosoma mansoni. In words: Incorporation of 6.3 M*10e6 [3H]uridine in hycanthone(HC) sensitive Schistosoma mansoni.
The subject of assay [14] is Schistosoma mansoni. Kind of assay: Incorporation of 1 M *10e6 [3H]uridine in hycanthone(HC) resistant Schistosoma mansoni. In a few lines: as §1
Assay [15] deals with Schistosoma mansoni. In words: Incorporation of 5M*10e6 [3H]uridine in hycanthone(HC) resistant Schistosoma mansoni. In a few lines: as §1
For assay [16], the system named is Schistosoma mansoni. Kind of assay: Incorporation of 5M*10e6 [3H]uridine in hycanthone(HC) sensitive Schistosoma mansoni.
Assay [17] deals with Mus musculus. In words: In vivo antitumor activity against p-388 lymphocytic leukemia in mice at 6.25 mg/kg. The method in brief: as §2
Assay [18] concerns Schistosoma mansoni. Kind of assay: Incorporation of 1 M *10e6 [3H]uridine in hycanthone(HC) sensitive Schistosoma mansoni.

Our source for the Control, Effect and T/C values is ChEMBL document CHEMBL1124248, “Preparation and antischistosomal and antitumor activity of hycanthone and some of its congeners. Evidence for the mode of action of hycanthone” (1988).

Where “and” joins values, the source holds several entries; their conditions need not be identical. Identical values can stand only once.

As a reminder, the T/C is the result in the treated group divided by that in the control group, in per cent.

With `CCN(CC)CCNc1ccc(COC(=O)c2cc([N+](=O)[O-])cc([N+](=O)[O-])c2)c2sc3ccccc3c(=O)c12`, the Control in the assay with Schistosoma mansoni [1] was 95%; in the assay on Schistosoma mansoni [2], 50%; with Schistosoma mansoni [3], 0%; in the assay with Schistosoma mansoni [4] it was 105%. In addition, the Effect is more than 17 days in the assay with Schistosoma mansoni [5] and 7 days with Schistosoma mansoni [6].

Take `CCN(CC)CCNc1ccc(COC(C)=O)c2sc3ccccc3c(=O)c12`: the T/C in the assay with Mus musculus [7] was found to be 118%; in the assay with Mus musculus [8], 123%; in the assay with Mus musculus [9], 129%; in the assay with Mus musculus [10], 125%. Moreover, the Control in the assay with Schistosoma mansoni [11] is on record as 13%; in the assay with Schistosoma mansoni [12], 19%; in the assay with Schistosoma mansoni [13] it was 4%. Besides, the Effect in the assay on Schistosoma mansoni [5] was >15 days and 7 days; in the assay on Schistosoma mansoni [6], 7 days.

As for `CCN(CC)CCNc1ccc(COC(=O)Nc2ccccc2)c2sc3ccccc3c(=O)c12`, the Control in the assay with Schistosoma mansoni [14] is 33%; in the assay on Schistosoma mansoni [15] it was 32%; in the assay on Schistosoma mansoni [16] it was 7%; with Schistosoma mansoni [18], 18%. For the same compound, the figures for the Effect with Schistosoma mansoni [5] and in the assay with Schistosoma mansoni [6] were 12 days and 8 days, respectively. The T/C in the assay with Mus musculus [17] worked out at 111%.
